Shown are actives, neighbours in structure and some others; about 3.5% of the full set was active somewhere.
MrgX1 ag: activates human MrgX1 receptor signaling; Q96LB2; MrgX1-HEK293 cells, Fluo-4 calcium fluorescence, agonist mode; hits give high values; B-score at 10 µM; 310,000 compounds, 0.44% hits;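 active = calcium response B-score plate-corrected fluorescence ratio at least 3 library SD, with starting fluorescence B-score inside 5 SD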
Target sequence (Q96LB2 whole entry, looked up): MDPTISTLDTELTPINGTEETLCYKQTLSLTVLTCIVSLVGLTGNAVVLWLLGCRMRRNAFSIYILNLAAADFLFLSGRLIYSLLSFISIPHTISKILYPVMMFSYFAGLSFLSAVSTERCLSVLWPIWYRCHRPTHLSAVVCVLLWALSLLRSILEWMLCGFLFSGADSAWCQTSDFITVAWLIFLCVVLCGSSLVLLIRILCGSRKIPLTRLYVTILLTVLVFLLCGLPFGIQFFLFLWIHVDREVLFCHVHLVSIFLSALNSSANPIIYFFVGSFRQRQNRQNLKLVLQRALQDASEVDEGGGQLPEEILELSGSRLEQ
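System: HEK293 cells stably expressing human MrgX1 receptor; Dosing: test compound in the initial addition of three; Schedule: overnight plating, then 30 min 37 °C plus 30 min room-temperature dye loading; Detection: kinetic calcium dye fluorescence, Fluo-4 NW; Controls: per-plate positive and negative controls for Z′ factor.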
MrgX1 antagonist: blocks BAM8-22 activation of human MrgX1 receptor; Q96LB2; MRGX1-HEK293 calcium flux, Fluo-4, BAM8-22 antagonism; hits give low values; B-score at 10 µM; 310,000 compounds, 1.3% hits; AID 588676;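 active = calcium-response B-score plate-corrected more than 3 library SD below zero, starting fluorescence within 5 deviations, no agonist response on first addition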;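 also: peak minus trough fluorescence over baseline after final BAM8-22 challenge near maximal dose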
MrgX1 allo act: allosterically activates human MrgX1 receptor signaling | 310,000 compounds, 0.63% hits | B-score at 10 µM | MrgX1-HEK293, Fluo-4 calcium flux, FDSS; hits give high values | Q96LB2 | AID 588675;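 active = plate-corrected calcium response at least 3 library SD above typical, normal starting fluorescence, not activating the receptor alone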;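 also: compound read alongside a low EC10 to EC30 dose of BAM8-22 agonist; peak minus trough fluorescence over baseline measured at the second addition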
RGS4 act: RGS4 potentiation or activation | HEK293 M3R/inducible RGS4, carbachol calcium flux Fluo4; hits give low values | B-score at 10 µM | 310,000 compounds, 0.92% hits;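 active = B-score of the integrated calcium signal more than 4 SD below the library mean, with starting fluorescence not abnormally high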;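 also: negative B-score means reduced calcium response which marks RGS4 activation or potentiation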
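System – HEK293 FlpIn-TREx cells, stable M3R, doxycycline-inducible RGS4 · Reagent – ECmax carbachol challenge · Times – compound preincubation 20 min at room temperature before agonist · Technique – Fluo4 fluorescence kinetic imaging of calcium · Measure – B score of integrated Fluo4 ratio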
RGS4 inh: human RGS4 inhibition; P49798; HEK293 M3R/RGS4 inducible, Fluo-4 calcium flux; hits give high values; triggered by carbachol at its EC20; B-score at 10 µM; 310,000 compounds, 0.45% hits; AID 463165;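 active = B-score, a plate-corrected calcium signal, over three deviations above library mean, with baseline fluorescence within five deviations of library mean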;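 also: RGS4 expression induced by doxycycline in cells with stable M3 receptor; B-score is computed from the integrated fluorescence ratio over baseline after carbachol; higher B-score means a larger calcium signal and so more RGS4 inhibition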
Target sequence (P49798 whole entry, looked up): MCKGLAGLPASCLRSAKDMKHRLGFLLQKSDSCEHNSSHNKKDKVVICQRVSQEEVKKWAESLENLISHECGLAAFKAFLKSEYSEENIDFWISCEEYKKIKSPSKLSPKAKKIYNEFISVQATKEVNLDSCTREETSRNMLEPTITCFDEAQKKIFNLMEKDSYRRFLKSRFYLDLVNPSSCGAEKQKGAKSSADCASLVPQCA
MrgX1 allo conf: human MrgX1 positive allosteric modulation, re-confirmation. shares compounds with MrgX1 allo act. MrgX1-HEK293, Fluo-4 calcium fluorescence, FDSS. activation (ratio percentage), % at 10 µM. 1,200 compounds, 13% hits. AID 602413;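 active = ratio at least 3 SD above the weak peptide control, stable starting fluorescence, no direct agonism earlier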;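 also: compound followed by low BAM8-22 agonist challenge near EC20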
HEK293 Ca flux: MrgX1 antagonist counter-screen hit in parental HEK293 cells. 4,000 compounds, 2% hits. fluorescence ratio F(max-min)/F0 at 10 µM. shares compounds with MrgX1 antagonist. Fluo-4 calcium fluorescence, FDSS;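 active = duplicate-averaged calcium fluorescence ratio at least three times the standard deviation of buffer wells, a nonspecific response in parental cells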
HEK293 Ca counter: MrgX1 allosteric activator counter-screen hit in parental HEK293 cells | shares compounds with MrgX1 antagonist | parental HEK293 calcium flux, Fluo-4 fluorescence ratio; hits give high values | fluorescence ratio F(max-min)/F0 at 10 µM | 4,000 compounds, 0.4% hits | AID 624114;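 active = calcium fluorescence ratio, averaged over duplicates, at least 3 SD of the buffer-well ratio, meaning a nonspecific response in receptor-free cells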;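 also: untransfected parental HEK293 lacking MrgX1 used as counterscreen for MrgX1 allosteric activators; fluorescence change taken during the second addition on a kinetic imager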
HEK293 Ca cntr2: counter-screen for MrgX1 activators: effect in parental HEK293 cells; shares compounds with MrgX1 antagonist; Fluo-4 calcium fluorescence (FDSS); hits give high values; fluorescence ratio F(max-min)/F0 at 10 µM; 4,000 compounds, 8.7% hits; AID 624115;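 active = calcium fluorescence ratio at least three times the spread of buffer wells, meaning a non-specific response in parental cells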
Large screens that a line does not name were inactive (follow-up assays come after a bar, where shown).

COc1ccc(CC(=O)Nc2ccccc2Oc2ccccc2)cc1	MrgX1 allo act 8.26 | MrgX1 allo conf inactive | HEK293 Ca flux inactive | HEK293 Ca counter inactive | HEK293 Ca cntr2 inactive
Cc1sc(NC(=O)c2oc3ccccc3c2C)c(C#N)c1C	none
COc1ccc(-c2csc(NC(=O)CSCc3c(C)noc3C)n2)c(OC)c1	none
O=C(CSc1n[nH]c(=O)n1C1CC1)Nc1ccccc1	none
Cc1cccc(C)c1NC(=O)CN(C)C(=O)Cn1c(=O)cnc2ccccc21	none
Cc1cc(=O)oc(C)c1C(=O)Nc1ccc(F)cc1	none
O=C(Nc1nc2ccccc2[nH]1)c1ccc(Cl)cc1	none
COc1ccccc1C(O)(c1ccccc1)C(CN1CCOCC1)c1ccccc1 (stereo not drawn)	MrgX1 allo act 9.09 | MrgX1 allo conf inactive | HEK293 Ca flux inactive | HEK293 Ca counter inactive | HEK293 Ca cntr2 inactive
Cc1ccc(-c2cc(C(=O)Nc3cccnc3)c3ccccc3n2)o1	none
O=C(Nc1ccc(Cl)cc1C(F)(F)F)c1ccccc1	none
Cc1sc2ncnc(N3CCCCC3C)c2c1C (stereo not drawn)	MrgX1 allo act 12.5 | MrgX1 allo conf 6.3% | HEK293 Ca flux inactive | HEK293 Ca counter inactive | HEK293 Ca cntr2 inactive
CCOc1ccccc1NC(=O)CSc1ccccc1	MrgX1 allo act 6.9 | MrgX1 allo conf inactive | HEK293 Ca flux inactive | HEK293 Ca counter inactive | HEK293 Ca cntr2 inactive
CCn1c(=O)c(=O)n(CC)c2cc(S(=O)(=O)Nc3ccc(C)cc3)ccc21	MrgX1 allo act 11 | MrgX1 allo conf inactive | HEK293 Ca flux inactive | HEK293 Ca counter inactive | HEK293 Ca cntr2 inactive
OCC[C@H]1C[C@H](O)[C@@H](O)[C@]2(OCc3ccccc32)O1	none (no result: RGS4 act, RGS4 inh)
O=C(NCc1ccccc1Cl)/C(=C\c1cccnc1)NC(=O)c1ccccc1	none
CN(C)C1=NC[C@H](Cc2ccccc2)N1CC1CCCCCC1	none (no result: RGS4 act, RGS4 inh)
O=C(CCN1C(=O)C2C3C=CC(C4CC34)C2C1=O)Nc1ccc(Cl)cc1O (stereo not drawn)	none
CC(C)c1ccc2c(c1)[C@H]1OCC[C@H]1[C@@H](c1cccs1)N2	MrgX1 allo act 8.3 | MrgX1 allo conf 3.3% | HEK293 Ca flux inactive | HEK293 Ca counter inactive | HEK293 Ca cntr2 inactive
Cc1ccc(NC(=O)CNc2cccc(C)c2C)c(C)c1	MrgX1 allo act 16 | MrgX1 allo conf 9.1% | HEK293 Ca flux inactive | HEK293 Ca counter inactive | HEK293 Ca cntr2 inactive
O=C1N/C(=N/S(=O)(=O)c2ccccc2)S/C1=C/c1cccnc1	none
CC(Oc1ccc(F)cc1)C(=O)Nc1ccccc1N1CCCCC1 (stereo not drawn)	MrgX1 allo act 12.2 | MrgX1 allo conf inactive | HEK293 Ca flux inactive | HEK293 Ca counter inactive | HEK293 Ca cntr2 inactive
Cc1ccc(N(CC(=O)NCC2CCCO2)S(=O)(=O)c2ccccc2)c(C)c1 (stereo not drawn)	none
COCC(C)n1c(SCC(=O)c2cc(C)n(C)c2C)nc2ccccc2c1=O (stereo not drawn)	MrgX1 allo act 13 | MrgX1 allo conf inactive | HEK293 Ca flux inactive | HEK293 Ca counter inactive | HEK293 Ca cntr2 inactive
COC(=O)Cc1cc(=O)n(-c2nc3ccccc3[nH]2)[nH]1	MrgX1 allo act 15.1 | MrgX1 allo conf inactive | HEK293 Ca flux inactive | HEK293 Ca counter inactive | HEK293 Ca cntr2 inactive
Cc1ccccc1C(=O)N/N=C/c1ccc([N+](=O)[O-])s1	none
O=C(NCC1CCCO1)c1sc(=S)n2c1[nH]c(=O)c1ccc(C(=O)N3CCCCC3)cc12 (stereo not drawn)	none
CC(CCc1ccccc1)NC(=S)NC(=O)c1ccco1 (stereo not drawn)	MrgX1 allo act 14 | MrgX1 allo conf inactive | HEK293 Ca flux inactive | HEK293 Ca counter inactive | HEK293 Ca cntr2 inactive
COc1ccc(C2=C(Nc3ccc(C)cc3)c3ccccc3C2=O)cc1	MrgX1 allo act 11 | MrgX1 allo conf inactive | HEK293 Ca flux inactive | HEK293 Ca counter inactive | HEK293 Ca cntr2 inactive
Cc1sc2ncn(CCn3cnc4sc(C)c(C)c4c3=O)c(=O)c2c1C	MrgX1 allo act 13.5 | MrgX1 allo conf inactive | HEK293 Ca flux inactive | HEK293 Ca counter inactive | HEK293 Ca cntr2 inactive
O=S(=O)(CC(O)COc1ccc(Br)cc1)c1ccccc1 (stereo not drawn)	MrgX1 allo act 9.02 | MrgX1 allo conf inactive | HEK293 Ca flux inactive | HEK293 Ca counter inactive | HEK293 Ca cntr2 inactive
CNc1nc2[nH]c(=O)c3c(c2s1)OC(N)=C(C#N)C3c1cccc(F)c1 (stereo not drawn)	MrgX1 allo act 17.4 | MrgX1 allo conf inactive | HEK293 Ca flux inactive | HEK293 Ca counter inactive | HEK293 Ca cntr2 inactive
Clc1cccc(CSc2ncn(-c3ccccc3)n2)c1	none
Cc1cc(C)c2nc(N3CCCC(C(=O)NCCCN4CCOCC4)C3)sc2c1 (stereo not drawn)	none
CC(=Nc1cccc(C)c1)c1sc2ccccc2c1O	MrgX1 allo act 8.1 | MrgX1 allo conf inactive | HEK293 Ca flux inactive | HEK293 Ca counter inactive | HEK293 Ca cntr2 57
O=C(CSc1ccc(-c2ccncc2)nn1)N1CCCC1	MrgX1 allo act 13 | MrgX1 allo conf inactive | HEK293 Ca flux inactive | HEK293 Ca counter inactive | HEK293 Ca cntr2 inactive
CCOC(=O)C1CCN(C(=O)C2CCN(c3nnc(-n4cccc4)s3)CC2)CC1	none
CC(=O)N1CCN(C(=O)COc2ccc(Br)cc2)CC1	none
O=C(c1ccc(F)cc1)n1c(NCc2ccccc2)n[nH]c1=S	MrgX1 allo act 7.3 | MrgX1 allo conf inactive | HEK293 Ca flux inactive | HEK293 Ca counter inactive | HEK293 Ca cntr2 inactive
O=C(OCCOc1ccc(Br)cc1)c1ccc(Cl)c(S(=O)(=O)N2CCOCC2)c1	none
CC1CCC(C(C)C)C(OC(=O)CSc2nnc(N)s2)C1 (stereo not drawn)	none
O=C(Cn1cc2c(n1)CCCCC2)Nc1ccccc1Br	MrgX1 allo act 9.31 | MrgX1 allo conf 23.5% | HEK293 Ca flux inactive | HEK293 Ca counter inactive | HEK293 Ca cntr2 inactive
O=C(Nc1nnc(-c2ccccc2Cl)o1)c1ccc(S(=O)(=O)N2CCCCCC2)cc1	MrgX1 allo act 8.6 | MrgX1 allo conf inactive | HEK293 Ca flux inactive | HEK293 Ca counter inactive | HEK293 Ca cntr2 inactive
CC12CCC(=O)N1C(C(=O)Nc1cc(Cl)ccc1N1CCOCC1)CS2 (stereo not drawn)	none

Screens from PubChem.
